In brackets after ≈: the same amount, converted by molar mass.
Assays:
Schistosoma mansoni = test: WHO-TDR: Schistosomiasis; assay type: functional; set-up: concentration or dose not given beside the values
Method in brief: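 Activity appears as percent inhibition and as IC50. The underlying screen tested a diverse library of 10,000 compounds, supplied by Life Chemicals, on whole larval and/or adult worms of the Puerto Rican strain of Schistosoma mansoni.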

[1] = WHO-TDR: Cytotoxicity; assay type: toxicity, cell-based; settings: human, MRC5 cells
[2] = test system: Trypanosoma brucei brucei; test: WHO-TDR: Human African Trypanosomiasis (HAT); assay type: functional, organism-based; settings: Squib-427
Method in brief: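 Values are IC50 figures for antiparasitic potency. They come from a whole-organism screen of 10,000 diverse Life Chemicals compounds against bloodstream-form Trypanosoma brucei (Squib 427 strain).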

Onchocerca lienalis = test: WHO-TDR: Onchocerciasis; assay type: functional; set-up: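 at 12.5 µM on microfilariae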
Method in brief: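 Following previously published standard procedures, with reference drugs as positive controls, a diverse Life Chemicals library was tested on whole Onchocerca ochengi or Onchocerca lienalis microfilariae. The library held 10,000 compounds filtered for drug-likeness and reactive groups. Activity is recorded both as percent inhibition and as IC50.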

Trypanosoma cruzi = test: WHO-TDR: Chagas disease; assay type: functional, organism-based, Homo sapiens; settings: MRC5
Method in brief: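 Following previously published standard procedures, with a reference drug as positive control, a whole-organism assay was run on Trypanosoma cruzi Tulahuen CL2 beta-galactosidase strain amastigotes inside MRC-5SV2 human lung fibroblast host cells. The 10,000 compounds tested formed a diverse Life Chemicals library filtered for drug-likeness and reactive groups. Results are expressed as IC50 for antiparasitic potency.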

Leishmania infantum = test: WHO-TDR: Leishmaniasis; assay type: functional, organism-based, Mus musculus; settings: Macrophage
Method in brief: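 Values are IC50 figures for antiparasitic potency. They come from a whole-organism screen of a 10,000-compound diverse Life Chemicals library against Leishmania infantum MHOM/MA(BE)/67 amastigotes inside murine peritoneal macrophage host cells.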

Plasmodium falciparum K1 = test: WHO-TDR: Malaria; assay type: functional, organism-based, Homo sapiens; settings: Erythrocyte
Method in brief: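 Values are IC50 figures for antiplasmodial potency. They come from a whole-organism screen of 10,000 diverse Life Chemicals compounds against Plasmodium falciparum K1 growing inside human red blood cells, run by previously published standard procedures.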

Brugia malayi = test: WHO-TDR: Lymphatic Filariasis; assay type: functional; set-up: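 tested at 10 µM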
Method in brief: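 Following previously published standard procedures, compounds were tested on whole Brugia malayi microfilariae, with reference drugs as positive controls. They came from a diverse Life Chemicals collection of 10,000 compounds filtered for drug-likeness and reactive groups. Results appear as percent inhibition and as IC50.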

Row | IC50 [2] [µg/mL] | IC50 (Leishmania infantum) [µg/mL] | IC50 (Plasmodium falciparum K1) [µg/mL] | SMILES | % Inhibition (Schistosoma mansoni) [%] | IC50 [1] [µg/mL] | % Inhibition (Onchocerca lienalis) [%] | IC50 (Trypanosoma cruzi) [µg/mL] | % Inhibition (Brugia malayi) [%]
1 | 0.307 (≈ 0.983 µM) | 3.95 (≈ 12.7 µM) | 6.12 (≈ 19.6 µM) | Cc1cccc(-c2nc(CCNC(=O)c3ccco3)cs2)c1 | 0 | 4.35 (≈ 13.9 µM) | 0 | 2.46 (≈ 7.87 µM) | 0
2 | 0.341 (≈ 1.02 µM) | 3.24 (≈ 9.71 µM) | 3.68 (≈ 11 µM) | Oc1ccc(Br)cc1/C=N/Nc1ncnc2[nH]cnc12 | 0 | 0.364 (≈ 1.09 µM) | -1 | 0.193 (≈ 0.579 µM) | 50
3 | 0.422 (≈ 1.04 µM) | > 12.2 | > 12.2 | COc1cccc(-n2ccnc2SCC(=O)Nc2ccccc2C(F)(F)F)c1 | 0 | > 12.2 | 0 | > 12.2 | 0
4 | > 10.5 | > 10.5 | > 10.5 | CCCS(=O)(=O)Nc1ccc(Nc2nc(C)cc(N(C)C)n2)cc1 | 0 | > 10.5 | 0 | 0.335 (≈ 0.959 µM) | –
5 | 0.429 (≈ 0.976 µM) | 4.27 (≈ 9.71 µM) | 0.357 (≈ 0.812 µM) | CCN(CC)c1cc(C)nc(Nc2ccc(NS(=O)(=O)c3ccc(C)cc3C)cc2)n1 | 100 | 1.51 (≈ 3.43 µM) | -1 | 0.324 (≈ 0.737 µM) | –
6 | 4.64 (≈ 9.6 µM) | 4.7 (≈ 9.71 µM) | 2.96 (≈ 6.11 µM) | CCOC(=O)c1c(NC(=O)C(C)n2c(-n3nc(C)cc3C)nc(CC)cc2=O)sc2c1CCC2 (stereo not given) | 0 | > 14.5 | 0 | 0.57 (≈ 1.18 µM) | –
7 | > 14.1 | 4.56 (≈ 9.71 µM) | 4.68 (≈ 9.97 µM) | CCOC(=O)c1c(NC(=O)Cn2c(-n3nc(C)cc3C)nc(CC)cc2=O)sc2c1CCC2 | 0 | > 14.1 | 0 | 0.749 (≈ 1.6 µM) | –
8 | > 14.9 | > 14.9 | 4.44 (≈ 8.93 µM) | CCOC(=O)c1c(NC(=O)Cn2c(-n3nc(C)cc3C)nc(CC)cc2=O)sc2c1CCCCC2 | 0 | > 14.9 | 0 | 0.724 (≈ 1.45 µM) | –
9 | 3.43 (≈ 6.59 µM) | > 15.6 | 4.27 (≈ 8.23 µM) | COc1ccccc1NC(=O)Nc1nc(CC(=O)N2CCN(c3cccc(C(F)(F)F)c3)CC2)cs1 | 0 | > 15.6 | 0 | 0.93 (≈ 1.79 µM) | –
10 | > 13.1 | 4.24 (≈ 9.71 µM) | > 13.1 | CCS(=O)(=O)c1ccc(-c2cccc(NC(=O)c3cc(Cl)ccc3Cl)c2)nn1 | 100 | > 13.1 | 0 | > 13.1 | –
11 | 0.493 (≈ 1.02 µM) | 4.69 (≈ 9.71 µM) | 4.28 (≈ 8.87 µM) | CCN(CC)c1ccc(NC(=O)Cc2csc(NC(=O)c3cc(OC)cc(OC)c3)n2)c(C)c1 | 0 | > 14.5 | 20 | 1 (≈ 2.08 µM) | –
12 | 0.342 (≈ 0.901 µM) | > 11.4 | 3.29 (≈ 8.68 µM) | CCc1ccccc1-n1c(C)cn2c3c(=O)n(CC(C)C)c(=O)n(C)c3nc12 | 0 | > 11.4 | 20 | > 11.4 | 0
13 | > 12.9 | 0.419 (≈ 0.971 µM) | > 12.9 | O=C(CSc1ccc(-c2ccc(-n3cccn3)cc2)nn1)Nc1ccc2c(c1)OCO2 | 0 | > 12.9 | 13.3 | > 12.9 | 0
14 | 10.9 (≈ 30 µM) | > 10.9 | > 10.9 | CS(=O)(=O)NCC(c1ccco1)S(=O)(=O)c1ccc(Cl)cc1 (stereo not given) | 0 | > 10.9 | 6.7 | 0.513 (≈ 1.41 µM) | 33.33
15 | > 13.4 | 1.96 (≈ 4.4 µM) | > 13.4 | O=C(COc1ccccc1)Oc1ccc2nc(N3CCN(c4ccccc4)CC3)sc2c1 | 0 | > 13.4 | 0 | 9.76 (≈ 21.9 µM) | 0
16 | > 15 | 0.223 (≈ 0.446 µM) | > 15 | CCCCN(C)S(=O)(=O)c1ccc(C(=O)N2CCN(c3nc4c(C)ccc(C)c4s3)CC2)cc1 | 0 | > 15 | 13.3 | > 15 | 16.67

Row | IC50 [2] [µg/mL] | IC50 (Leishmania infantum) [µg/mL] | IC50 (Plasmodium falciparum K1) [µg/mL] | SMILES | % Inhibition (Schistosoma mansoni) [%] | IC50 [1] [µg/mL] | % Inhibition (Onchocerca lienalis) [%] | IC50 (Trypanosoma cruzi) [µg/mL] | % Inhibition (Brugia malayi) [%]
17 | > 10.5 | > 10.5 | 3.18 (≈ 9.13 µM) | CCCn1/c(=N/C(=O)C2=COCCO2)sc2c(C)ccc(OC)c21 | 0 | > 10.5 | 20 | 0.89 (≈ 2.55 µM) | 0
18 | > 11.5 | 1.09 (≈ 2.85 µM) | > 11.5 | COc1ccc(-c2ccc(NS(=O)(=O)c3ccc(Cl)s3)cc2)nn1 | 0 | > 11.5 | 0 | > 11.5 | 16.67
19 | 0.35 (≈ 0.958 µM) | 0.39 (≈ 1.07 µM) | 1.74 (≈ 4.76 µM) | CN(C)CCCN(C(=O)/C=C/c1ccccc1)c1nc2ccccc2s1 | 100 | 3.81 (≈ 10.4 µM) | 25.05 | 0.406 (≈ 1.11 µM) | 0
20 | 4.37 (≈ 10.3 µM) | > 13.8 | 5.41 (≈ 12.8 µM) | CN(C)CCCN(C(=O)c1ccc(Br)s1)c1nc2ccccc2s1 | 0 | > 13.8 | 11.35 | 0.791 (≈ 1.86 µM) | 0
21 | > 13.3 | 4.32 (≈ 9.71 µM) | > 13.3 | O=C(COc1ccc(Cl)cc1Cl)N(Cc1ccccn1)c1nc2ccccc2s1 | 0 | > 13.3 | 0 | 0.863 (≈ 1.94 µM) | 0
22 | > 11.4 | 3.7 (≈ 9.71 µM) | 7.58 (≈ 19.9 µM) | O=C(c1c(F)cccc1F)N(Cc1ccccn1)c1nc2ccccc2s1 | 0 | 2.13 (≈ 5.58 µM) | 4.601 | 0.546 (≈ 1.43 µM) | 0
23 | > 12.2 | > 12.2 | 11.3 (≈ 28 µM) | O=C(CCSc1ccccc1)N(Cc1ccccn1)c1nc2ccccc2s1 | 0 | > 12.2 | 11.35 | 0.466 (≈ 1.15 µM) | 0
24 | > 14.2 | 0.461 (≈ 0.971 µM) | 10.9 (≈ 22.9 µM) | O=C(Cn1c(S(=O)(=O)Cc2ccccc2)nc2ccccc21)N1CCN(c2ccccc2)CC1 | 0 | > 14.2 | 11.35 | > 14.2 | 0
25 | 0.856 (≈ 2.43 µM) | > 10.6 | > 10.6 | CSc1ccccc1-c1nnc(NC(=O)c2ccc(Cl)s2)o1 | 0 | > 10.6 | 86.4 | 0.416 (≈ 1.18 µM) | 0
26 | 0.656 (≈ 1.98 µM) | 6.77 (≈ 20.4 µM) | > 9.94 | CCSc1ccccc1C(=O)Nc1nnc(-c2cccs2)o1 | 0 | 5.3 (≈ 16 µM) | 20 | 0.413 (≈ 1.25 µM) | 0
27 | 0.395 (≈ 0.948 µM) | 0.405 (≈ 0.972 µM) | > 12.5 | CCS(=O)(=O)c1cccc(C(=O)Nc2nc3c(s2)CSc2ccccc2-3)c1 | 75 | 4 (≈ 9.6 µM) | 46.7 | 0.412 (≈ 0.989 µM) | 0
28 | 0.432 (≈ 1.01 µM) | 4.53 (≈ 10.5 µM) | 0.506 (≈ 1.18 µM) | COc1ccc(C)c2sc(N(CCCN(C)C)C(=O)c3ccccc3SC)nc12 | 0 | 4.42 (≈ 10.3 µM) | 13.3 | 5.29 (≈ 12.3 µM) | 0
29 | 3.69 (≈ 9.49 µM) | > 11.7 | 4.56 (≈ 11.7 µM) | O=C(Nc1ccc2c(c1)N(C(=O)C1CC1)CCC2)c1cccc(C(F)(F)F)c1 | 0 | > 11.7 | 13.3 | 0.808 (≈ 2.08 µM) | 0
30 | 6.35 (≈ 16.7 µM) | > 11.4 | > 11.4 | CCCc1cc(=O)n(CC(=O)Nc2ccc(C)cc2)c(-n2nc(C)cc2C)n1 | 0 | 10.5 (≈ 27.6 µM) | 27.7 | 0.764 (≈ 2.01 µM) | 0
31 | 0.643 (≈ 1.45 µM) | > 13.3 | 3.81 (≈ 8.61 µM) | CC(=O)c1cccc(Nc2nc(Nc3ccc(F)c(Cl)c3)nc(N3CCOCC3)n2)c1 | 25 | 5.32 (≈ 12 µM) | 0 | 0.465 (≈ 1.05 µM) | 0
